This is an account of results in ChEMBL document CHEMBL4808167, “Design, Synthesis, and Evaluation of Small Molecule Gαq/11 Protein Inhibitors for the Treatment of Uveal Melanoma” (J Med Chem, 2021).

Calls of active or inactive are those of the source. The rule behind the calls is not given here.

The subject of series [1] is MP41. Put plainly: Inhibition of cell invasion in human MP41 cells at 5 to 15 uM incubated for 48 hrs by transwell assay. The class given is functional, cell-based. The settings on record: dose 5-15 µM. The essentials: (§1)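 92.1 or MP41 cells (1 × 10⁴/well) seeded in serum-free medium in the upper transwell chamber, with 20% FBS medium below. Left overnight, then treated 48 h. Non-migrated cells swabbed off; cells on the lower side stained with crystal violet 30 min and counted by light microscopy (×40 for migration, ×100 for invasion). Mean ± SD, n = 3.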

A short description of series [2]: AUC(0 to t) in ICR mouse at 30 mg/kg, po measured upto 24 hrs by LC-MS/MS analysis. The class given is ADME, organism-based. On the set-up: route oral, dose 30 mg/kg, time <=24. The settings on record: in vivo. The method in brief:
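Single dose in male ICR mice, 10 mg/kg iv or 30 mg/kg po, dissolved in 5% DMSO/95% saline. Blood drawn by catheter at 0, 5, 15, 30 min and 1, 2, 4, 6, 8, 24 h. Plasma spun 6800g 6 min at 2−8 °C, stored −80 °C, quantified by LC−MS/MS. Noncompartmental parameters, mean ± SD, n = 6.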

Series [3] in a line: Induction of apoptosis in human 921 cells assessed as viable cells at 5 uM after 48 hrs by Annexin-V-FITC/propidium iodide staining based flow cytometry (reference value: 93.8%). The class given is functional. The settings on record: read-out: Activity. In general terms: In flow cytometry, cells or beads pass a laser one at a time.
For series [4], the system named is MP41. Kind of series: Inhibition of cell migration in human MP41 cells at 15 uM incubated for 48 hrs by transwell migration assay. The class given is functional, cell-based. The essentials: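 Transwell migration: 92.1 and MP41 cells (RPMI-1640, 10% FBS) seeded 1 × 10⁴/well in upper chamber in serum-free medium, 20% FBS medium below; overnight at 37 °C, then compound for 48 h. Non-migrated cells swabbed off; lower cells crystal violet-stained 30 min, counted by light microscopy. Mean SD of three independent experiments.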

The next series has as its target T1, GNAQ/GNA11 (Homo sapiens, UniProt P50148+P29992).
T1 sequence (P50148 whole entry): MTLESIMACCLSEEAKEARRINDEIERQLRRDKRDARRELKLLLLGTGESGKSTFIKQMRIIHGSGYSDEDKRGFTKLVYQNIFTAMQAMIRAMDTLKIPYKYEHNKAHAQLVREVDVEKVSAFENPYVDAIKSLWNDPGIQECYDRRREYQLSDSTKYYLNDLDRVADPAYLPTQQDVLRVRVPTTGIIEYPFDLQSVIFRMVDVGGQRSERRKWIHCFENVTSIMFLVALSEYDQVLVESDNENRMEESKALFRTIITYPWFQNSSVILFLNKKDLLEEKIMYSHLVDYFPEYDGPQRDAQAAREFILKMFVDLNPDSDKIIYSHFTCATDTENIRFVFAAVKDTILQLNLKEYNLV
T1 sequence (P29992 whole entry): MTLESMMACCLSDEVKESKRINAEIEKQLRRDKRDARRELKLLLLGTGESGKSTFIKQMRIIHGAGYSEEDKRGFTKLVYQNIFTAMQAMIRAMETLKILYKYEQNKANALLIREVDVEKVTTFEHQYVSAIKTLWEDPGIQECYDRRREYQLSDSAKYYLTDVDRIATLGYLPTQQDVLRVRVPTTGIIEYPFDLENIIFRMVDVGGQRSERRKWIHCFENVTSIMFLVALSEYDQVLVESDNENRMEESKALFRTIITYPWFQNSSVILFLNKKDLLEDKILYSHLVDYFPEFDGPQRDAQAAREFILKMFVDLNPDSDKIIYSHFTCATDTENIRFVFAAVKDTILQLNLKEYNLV
Kind of series: Binding affinity to Galphaq/11 (unknown origin) expressed in HEK293 cells cotransfected with AT1R/Galphaq-RLuc8/ Ggamma2-venus/Gbeta1 assessed as inhibition of Ang-II induced-BRET signal preincubated for 1 hr followed by Ang-II addition by BRET assay. The class given is cell-based. The essentials:
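HEK293 cells transiently transfected with AT₁R, Gαq-RLuc8, Gγ2-Venus and untagged Gβ1. Replated 24 h later, washed with HBS, starved 10 min, then pretreated with compound for 1 h at 37 °C. AngII added, followed by coelenterazine. BRET ratio taken as Venus emission (520−570 nm) over RLuc8 emission (370−480 nm). Mean ± SD, n = 3.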
On the technique in general: In BRET a luciferase serves as donor, and the signal depends on an acceptor being close.

Series [5] in a line: Induction of apoptosis in human 921 cells assessed as late apoptotic cells at 5 uM after 48 hrs by Annexin-V-FITC/propidium iodide staining based flow cytometry (reference value: 2.52%). The class given is functional.
The test system of series [6] is 921. Kind of series: Antiproliferative activity against human 92.1 cells assessed as inhibition of cell growth at 5 to 15 uM by CCK8 assay. The class given is functional, cell-based. The settings on record: dose 5-15 µM, time 24-96 hrs, TDE = time-dependent effect. Background: Formazan colour is commonly taken as a measure of viable cells.
A short description of series [7]: Induction of apoptosis in human MP41 cells assessed as late apoptotic cells at 15 uM after 48 hrs by Annexin-V-FITC/propidium iodide staining based flow cytometry (reference value: 3.28%). The class given is functional.
Series [8] has as its target T2, GNAQ/GNA11 (Homo sapiens) (UniProt P50148+P29992). Kind of series: Inhibition of Galphaq/11 (unknown origin) expressed in HEK293 cells cotransfected with AT1R assessed as inhibition of Ang-II induced calcium release at 100 uM preincubated for 30 mins followed by Ang-II addition by Fluo-4AM dye based fluorescence assay. The class given is cell-based. The essentials: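 HEK293 cells transfected with AT₁R, washed in HBSS with 0.1% BSA and loaded with Fluo-4 AM for 1 h at 37 °C. Washed, then pretreated with compound at 100 μM for 30 min. AngII at varying concentrations added 20 s into the fluorescence recording. Mean ± SD, n = 3.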

Series [9] concerns 921. Kind of series: Inhibition of cell invasion in human 921 cells at 5 to 15 uM incubated for 48 hrs by transwell assay. The class given is functional, cell-based. The settings on record: dose 5-15 µM. The essentials:
as §1

For series [10], the system named is 921. Kind of series: Antiproliferative activity against human 92.1 cells assessed as inhibition of cell growth at 10 to 15 uM after 72 hrs by CKK8 assay. The class given is functional, cell-based. The settings on record: dose 10-15 µM.
Series [11] is described as follows: Induction of apoptosis in human MP41 cells assessed as viable cells at 30 uM after 48 hrs by Annexin-V-FITC/propidium iodide staining based flow cytometry (reference value: 93.6%). The class given is functional. The settings on record: read-out: Activity.
Series [12] concerns 921. Put plainly: Inhibition of colony formation in human 921 cells at 1 to 5 uM after 9 days by crystal violet staining based light microscopic analysis. The class given is functional, cell-based. The settings on record: dose 1-5 µM, time 9.0 day. The method in brief: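 Cells seeded 4 × 10³/well, incubated overnight at 37 °C, 5% CO₂, then exposed to compound for 9 days until colonies visible, medium and inhibitor replaced every 3 days. Fixed in 4% paraformaldehyde 15 min, crystal violet-stained 30 min, colonies counted. Repeated twice.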

Series [13] in a line: Toxicity in nude BALB/c mouse xenografted with human MP41 cells assessed as morphological changes in spleen tissue at 10 to 30 mg/kg, ip administered once daily for 21 days and measured every 3 days by HE staining based assay. The class given is organism-based. The conditions noted are these: in vivo, 504 h, dose 10-30 mg/kg, time 21 day. The method in brief: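 Nude BALB/c mice bearing serially passaged MP41 tumour slices (tertiary recipients, n = 8/group, randomized) dosed ip daily for 21 days at 10 or 30 mg/kg/d or vehicle. Body weight monitored every 3 days. Tissues collected at sacrifice, fixed in 4% paraformaldehyde 24 h, paraffin-embedded, H&E stained, viewed at ×100.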

In series [14] the target is T2, GNAQ/GNA11 (Homo sapiens). Put plainly: Inhibition of Galphaq/11 (unknown origin) expressed in CHO cells coexpressing M1 receptor assessed as reduction in carbachol-induced IP1 accumulation at 10 uM preincubated for 1 hr followed by carbachol stimulation and measured after 1 hr by HTRF assay relative to control. The class given is cell-based. The conditions noted are these: time 2.0 hrs.

In general, inhibition refers to how much of the control response was suppressed. What is called AUC(0-t) is exposure summed from dosing to a finite time, without extrapolation to infinity. Low readings indicate less exposure, high ones more exposure. In general, IC50 refers to the concentration that inhibits the measured activity by half. `CC[C@@H](C)[C@H](N)C(=O)N1CCn2cc(-c3ccccc3)nc2[C@@H]1CC1CCCCC1`: the inhibition entry with MP41 [1], in the series with MP41 [4], in the series with 921 [9] and in the series on 921 [12] was “Active” in each case. This molecule displayed an AUC(0-t) at 24 h in series [2] of 5940 ng·h/mL. In [3], the viability at 5 µM turned out to be 90.1%. Further, at GNAQ/GNA11, the IC50 was determined as 55.2 µM. The Activity in series [5] was 3.4%; in the series on 921 [6], “Tde”; in series [7], 4.42%; in series [13] it was “Non-Toxic”. In addition, the result (in series [8]; with 921 [10]) was Active. The viability at 30 µM in [11] is 75.7%. For the same molecule, the inhibition in [14] was 36.5%.
